PMI activator: phosphomannose isomerase (human) activation | P34949 | purified human PMI, coupled resazurin fluorescence, 20 min; stronger effect = higher value; 1 = vehicle control, 0 substrate-free wells | activation factor at 20 µM | 190,000 compounds, 0.005% hits | AID 1214;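 active means activation factor of 2 or more at 20 µM, relative to plate controls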
Target sequence (P34949 whole entry, looked up): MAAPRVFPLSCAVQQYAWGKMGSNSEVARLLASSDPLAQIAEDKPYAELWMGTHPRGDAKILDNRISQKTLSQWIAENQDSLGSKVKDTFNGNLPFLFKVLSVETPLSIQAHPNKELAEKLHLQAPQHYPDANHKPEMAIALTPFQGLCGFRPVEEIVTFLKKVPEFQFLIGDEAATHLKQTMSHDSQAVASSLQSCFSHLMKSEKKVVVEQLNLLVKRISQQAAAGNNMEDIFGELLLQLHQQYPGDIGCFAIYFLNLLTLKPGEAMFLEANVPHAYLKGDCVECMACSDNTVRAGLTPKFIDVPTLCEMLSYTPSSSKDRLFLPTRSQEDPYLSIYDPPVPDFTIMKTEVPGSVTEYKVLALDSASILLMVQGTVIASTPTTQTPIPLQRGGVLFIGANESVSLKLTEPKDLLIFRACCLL
Diaph act CS: activates diaphorase or chemically reduces, flagging diaphorase assay artifacts. 190,000 compounds, 0.005% hits. activation factor at 20 µM. Diaphorase/resazurin coupled assay, resorufin fluorescence, 16 min; stronger effect = higher value; 1 = vehicle wells, 0 = NADH-free wells;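 active means diaphorase activity raised at least twofold by the compound at 20 µM; inactive means activation factor below 2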
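Material: bacterial diaphorase enzyme (C. kluyveri); amount: enzyme 0.07 U/mL final; reagent: NADH substrate 0.114 mM plus resazurin dye 0.1 mM, final; doses: single compound dose of 20 µM, 1% DMSO final; timing: 16 min enzyme reaction, ambient temperature; measured by: fluorescence of resorufin, 544 nm excitation, 590 nm emission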
GSH bead fluor: compound fluoresces at 488/530 nm on GSH beads; fluorescence (KMESF) at 10 µM; AID 1776; 190,000 compounds, 0.25% hits; GSH beads flow cytometry, compound fluorescence 488/530 nm; stronger effect = higher value; in the data active means fluorescence above about 89;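 further: glutathione beads carrying GST-tagged Bcl family fusion proteins plus one bare bead set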
NCF1 inh: inhibitors of human p47phox binding. p47phox/p22phox peptide binding, fluorescence polarization, 2 h. inhibition, % at 24.7 µM. 220,000 compounds, 0.53% hits. AID 1274;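 active means inhibition above about 30%, limit read from the data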
Avidin bead fluor: avidin bead compound fluorescence profile. Avidin beads, compound fluorescence 488/530 nm, flow cytometry; stronger effect = higher value. fluorescence (KMESF) at 10 µM. 220,000 compounds, 0.38% hits; in the data active means fluorescence above about 47
PMI act satM6P: increases human PMI activity with near-saturating mannose 6-phosphate; P34949; coupled PMI enzyme assay, resazurin fluorescence, 20 min; stronger effect = higher value; 1 = untreated enzyme, 0 = substrate-free blank; activation factor at 20 µM; 190,000 compounds, 0.34% hits; AID 1216;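 active means activation factor of 2 or more at 20 µM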
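Test system: human phosphomannose isomerase with PGI, G6PDH, diaphorase coupling enzymes; amount: 15 ng/mL PMI; incubation: enzyme reaction with compound 20 min at room temperature; technique: resorufin fluorescence (Ex 544/Em 590 nm) from resazurin via diaphorase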
Each line names hits and unclear results; the compound was inactive in the other large screens. The list is not random: actives were taken first. Their share in the collection is about 1.4%.

NCCCC(=O)OC1N=C(c2ccccc2Cl)c2cc(Br)ccc2NC1=O (stereo not drawn)	none
O=P(Oc1ccccc1)(Oc1ccccc1)c1ccccc1	none (no result: PMI activator, Diaph act CS, GSH bead fluor, PMI act satM6P)
O=c1[nH]c(=S)n(C2CC2)c(O)c1/C=N/Nc1ccccc1	PMI act satM6P 2
N#CC(C#N)=Cc1ccc(N2CCCC2)cc1	Avidin bead fluor 118
CC1CCCCN1CC(=O)c1ccc2cc[nH]c2c1 (stereo not drawn)	none
OCC[n+]1c2ccccc2nc2ccc(N3CCOCC3)cc21	NCF1 inh 155.4 (no result: PMI activator, Diaph act CS, GSH bead fluor, PMI act satM6P)
C=CCN1C(=O)NC(=O)/C(=C/c2ccoc2)C1=O	PMI act satM6P 2.2
O=c1[nH]c(=S)n(C2CC2)c(O)c1/C=N/Nc1cccc2ccccc12	none
O=C1CSC2(CN3CCC2CC3)N1 (stereo not drawn)	none
CCC(C)n1c(O)c(/C=N/Nc2ccccc2)c(=O)[nH]c1=S (stereo not drawn)	PMI act satM6P 2.7
CCCCCCNC(=O)N[C@H](Cc1ccc(O)cc1)C(=O)NCCC[C@H]1CN2C(=NC[C@H]2CCC)N1CC1CCC1	NCF1 inh 59.9 (no result: PMI activator, Diaph act CS, GSH bead fluor, PMI act satM6P)
C=CCC1C(=O)NC(=S)NC1=O	PMI act satM6P 2
COc1ccc(CN2C(=O)NC(=O)/C(=C/c3ccoc3)C2=O)cc1	none (no result: PMI activator, Diaph act CS, GSH bead fluor, PMI act satM6P)
CCN(CC)C(=O)c1ccc2c(c1)C1C(Cl)C(Sc3ccccc3[N+](=O)[O-])CC1C(C(=O)O)N2 (stereo not drawn)	NCF1 inh 46.1 (no result: PMI activator, Diaph act CS, GSH bead fluor, PMI act satM6P)
CCOc1ccc(N2C(=O)/C(=C\c3cccs3)C(=O)NC2=S)cc1	PMI act satM6P 2.2
CN(C)c1ccc(C=C(C#N)C#N)cc1	none

Assay outcomes deposited in PubChem BioAssay by several laboratories.
